From ChEMBL document CHEMBL2390852, “Anti-influenza active and low toxic N-phenyl-substituted β-amidoamidines structurally related to natural antibiotic amidinomycin” (Bioorg Med Chem Lett, 2013)
The source made the active and inactive calls. The calls are words filed in the database; no cut-off is given here.

Legend:
[1] = system: influenza A virus A/St. Petersburg/34/72 (H3N2); assay: Therapeutic index, ratio of CC50 for dog MDCK cells to EC50 for 1 infective dose of influenza A virus A/St. Petersburg/34/72 (H3N2); assay type: cell-based; conditions: read-out: Ratio CC50/EC50
[2] = Cytotoxicity against dog MDCK cells after 48 hrs by MTT assay; assay type: cell-based, Canis lupus familiaris
Procedure, shortened: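 MDCK cells were incubated with compound at various concentrations for 48 h. CC50 is the concentration causing 50% reduction of cell viability. Values are means of 2–4 separate experiments.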

Influenza A virus [3] = assay: Antiviral activity against 100 infective dose of influenza A virus A/St. Petersburg/34/72 (H3N2) infected in dog MDCK cells assessed as virus-induced cytopathic effect after 48 hrs; assay type: functional, organism-based
Procedure, shortened: (§1)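 MDCK cells in maintenance medium were infected with 1 infective dose or 100 doses, where 1 dose induced 50 3% cell death under standard conditions. Cells were incubated with compound at various concentrations for 48 h at 37 °C in 5% CO2. CPE was scored against cell and virus controls, and EC50 is the concentration giving 50% inhibition of CPE. Values are means of 2–4 separate experiments.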

Influenza A virus [4] = assay: Antiviral activity against 1 infective dose of influenza A virus A/St. Petersburg/34/72 (H3N2) infected in dog MDCK cells assessed as virus-induced cytopathic effect after 48 hrs; assay type: functional, organism-based; procedure, shortened: as §1
H3N2 subtype [5] = assay: Antiviral activity against Influenza A virus (A/Aichi/2/1968(H3N2))-infected in Balb/c mouse at 0.1 LD50/dose, sc for 5 times measured after 7 to 14 days; assay type: functional, organism-based
Procedure, shortened: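 Balb/c mice of both sexes, 10 per group, were infected intranasally with mouse-adapted virus. […] Vehicle controls received the same schedule. Survivors were counted on days 7 and 14.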

Influenza A virus [6] = assay: Antiviral activity against influenza A virus A/St. Petersburg/34/72 (H3N2) infected in dog MDCK cells using chicken erythrocytes by hemadsorption assay; assay type: functional, organism-based
Procedure, shortened: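 Hemadsorption of chicken erythrocytes was used alongside the CPE read-out on infected MDCK cells after 48 h compound incubation at 37 °C in 5% CO2. The results of the two assays were averaged.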

[7] = system: influenza A virus A/St. Petersburg/34/72 (H3N2); assay: Therapeutic index, ratio of CC50 for dog MDCK cells to EC50 for 100 infective dose of influenza A virus A/St. Petersburg/34/72 (H3N2; assay type: cell-based; conditions: read-out: Ratio CC50/EC50
H3N2 subtype [8] = assay: Antiviral activity against Influenza A virus (A/Aichi/2/1968(H3N2))-infected in Balb/c mouse at </= 100 mg/kg, sc after 7 to 14 days; assay type: functional, organism-based; set-up: dose 100 mg/kg
[9] = Acute toxicity in sc dosed Balb/c mouse after 5 days; assay type: organism-based; conditions: in vivo
Procedure, shortened: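 Male Balb/c mice, four per group, given single SC doses rising from 1000 to 4000 mg/kg in 500 mg/kg steps, in saline/DMSO 4:1 (200 µL total). LD50 was taken as the dose giving 50% mortality, with toxicity estimated in a 5 days test.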

Mus musculus [10] = assay: Sub-acute toxicity in Balb/c mouse assessed as change in body weight at 300 mg/kg, sc administered for 6 days measured on day 10; assay type: organism-based; set-up: dose 300 mg/kg, route subcutaneous; conditions: in vivo, 144 h
Procedure, shortened: (§2)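 Four mice, two of each sex, were given 300 mg/kg SC daily for 6 days. Behaviour and body weight were assessed at day 10.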

Mus musculus [11] = assay: Sub-acute toxicity in Balb/c mouse assessed as behavioural change at 300 mg/kg, sc administered for 6 days measured on day 10; assay type: organism-based; set-up: dose 300 mg/kg, route subcutaneous; conditions: in vivo, 144 h; procedure, shortened: as §2
Mus musculus [12] = assay: Sub-acute toxicity in Balb/c mouse assessed as survival at 1000 mg/kg, sc after 10 days; assay type: organism-based; set-up: dose 1000 mg/kg, route subcutaneous; conditions: in vivo, 240 h
Procedure, shortened: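 Four male Balb/c mice each received a single SC dose of 1000 mg/kg in saline/DMSO 4:1. Survival was followed for at least 10 days.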

| SMILES | selectivity ratio [1] | CC50 at 48 h [2] [µM] | EC50 (Influenza A virus [3]) [µM] | EC50 (Influenza A virus [4]) [µM] | Activity (H3N2 subtype [5]) | Activity (Influenza A virus [6]) | selectivity ratio [7] | Activity (H3N2 subtype [8]) | LD50 at 120 h [9] [mg/kg] | Activity (Mus musculus [10]) | Activity (Mus musculus [11]) | Activity (Mus musculus [12]) |
| --- | --- | --- | --- | --- | --- | --- | --- | --- | --- | --- | --- | --- |
| CC(CN(C(=O)c1ccccc1)c1ccccc1)/C(=N\c1ccccc1)Nc1ccccc1 (racemic) | < 2.85 | 286 | ≥ 200 | > 100 | – | – | – | – | – | – | – | – |
| CCCCCCCCCCC(=O)N(CC(C)/C(=N\c1ccccc1)Nc1ccccc1)c1ccccc1.Cl (racemic) | 514 | 936 | 7.3 | 1.82 | Active | Active | 128 | inactive | 3500 | – | – | – |
| N=C(N)CCNC(=O)[C@@H]1CC[C@H](N)C1 [(1R,3S)-AMIDINOMYCIN] | – | – | – | – | – | – | – | – | 10 | – | – | – |
| CCCC(=O)N(CC(C)/C(=N\c1ccccc1)Nc1ccccc1)c1ccccc1 (racemic) | 9 | 216 | 98 | 24 | – | – | 2.2 | – | – | – | – | – |
| CC(CNc1ccccc1)/C(=N\c1ccccc1)Nc1ccccc1 (racemic) | – | 85 | ≥ 200 | ≥ 200 | – | – | – | – | – | – | – | – |
| CCCCCCCCC(=O)N(CC(C)/C(=N\c1ccccc1)Nc1ccccc1)c1ccccc1.Cl (racemic) | 260 | 247 | 1.98 | 0.95 | Active | Active | 125 | inactive | 3000 | Non-toxic | Non-toxic | Non-toxic |
| CC(=O)N(CC(C)/C(=N\c1ccccc1)Nc1ccccc1)c1ccccc1 (racemic) | 2.25 | 153 | ≥ 200 | 68 | – | – | – | – | – | – | – | – |
| CCCCCCCCCCCCCCCCCC(=O)N(CC(C)/C(=N\c1ccccc1)Nc1ccccc1)c1ccccc1 (racemic) | 80 | 1240 | 72 | 15.6 | – | – | 17 | – | – | – | – | – |
| CCCCCCCCCCCCC(=O)N(CC(C)/C(=N\c1ccccc1)Nc1ccccc1)c1ccccc1.Cl (racemic) | 128 | 890 | 27.8 | 6.95 | Active | – | 32 | inactive | 4000 | – | – | – |
| CC(N)C12CC3CC(CC(C3)C1)C2 (stereo not drawn) [RIMANTADINE] | 256 | 1400 | 43.5 | 5.45 | – | – | 32 | Active | 175 | – | – | – |
